Data reported in ChEMBL document CHEMBL4138318, “Discovery of 5-Cyano-6-phenylpyrimidin Derivatives Containing an Acylurea Moiety as Orally Bioavailable Reversal Agents against P-Glycoprotein-Mediated Mutidrug Resistance” (J Med Chem, 2018).
The source made the active and inactive calls. No cut-off for these calls is given here.

Tests used:
SW620/AD300 [1] = test: Antitumor activity against ABCB1 overexpressing human SW620/AD300 cells xenografted in BALB/c nude mouse assessed as reduction in tumor volume at 20 mg/kg/day, po measured after 21 days; format: functional, organism-based
Outline: (§1)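 Female BALB/c nude mice (18-20 g, 5-6 weeks) bearing SW620/AD300 xenografts; grouping once tumours reached 100 mm3: saline vehicle […] ip, paclitaxel 5 mg/kg every 3 days ip, test agent 20 mg/kg/day orally, or the combination. Body weight and tumour volume recorded every 2 days over 21 days; tumours excised and weighed at end.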

SW-620 [2] = test: Inhibition of [3H]-paclitaxel efflux in human SW620 cells up to 4 uM preincubated for 4 hrs followed by [3H]-paclitaxel addition for 2 hrs measured after 120 mins by liquid scintillation counting method; format: functional, cell-based
Outline: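 After 2 h loading with 0.1 µM [3H]-paclitaxel (following 4 h compound pre-exposure), SW620 or SW620/AD300 cells moved to label-free medium for a 2 h efflux phase; samples taken at 0, 30, 60 and 120 min and radioactivity counted by liquid scintillation. Three independent assays, mean ± SD.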

[3] = target: T1, ATP-dependent translocase ABCB1 (Homo sapiens, UniProt P08183); test: Inhibition of ABCB1 in human SW620/AD300 cells assessed as potentiation of paclitaxel-induced cytotoxicity by measuring fold reduction in paclitaxel IC50 at 2 uM after 72 hrs by MTT assay relative to paclitaxel alone; format: cell-based
T1 sequence (P08183 whole entry): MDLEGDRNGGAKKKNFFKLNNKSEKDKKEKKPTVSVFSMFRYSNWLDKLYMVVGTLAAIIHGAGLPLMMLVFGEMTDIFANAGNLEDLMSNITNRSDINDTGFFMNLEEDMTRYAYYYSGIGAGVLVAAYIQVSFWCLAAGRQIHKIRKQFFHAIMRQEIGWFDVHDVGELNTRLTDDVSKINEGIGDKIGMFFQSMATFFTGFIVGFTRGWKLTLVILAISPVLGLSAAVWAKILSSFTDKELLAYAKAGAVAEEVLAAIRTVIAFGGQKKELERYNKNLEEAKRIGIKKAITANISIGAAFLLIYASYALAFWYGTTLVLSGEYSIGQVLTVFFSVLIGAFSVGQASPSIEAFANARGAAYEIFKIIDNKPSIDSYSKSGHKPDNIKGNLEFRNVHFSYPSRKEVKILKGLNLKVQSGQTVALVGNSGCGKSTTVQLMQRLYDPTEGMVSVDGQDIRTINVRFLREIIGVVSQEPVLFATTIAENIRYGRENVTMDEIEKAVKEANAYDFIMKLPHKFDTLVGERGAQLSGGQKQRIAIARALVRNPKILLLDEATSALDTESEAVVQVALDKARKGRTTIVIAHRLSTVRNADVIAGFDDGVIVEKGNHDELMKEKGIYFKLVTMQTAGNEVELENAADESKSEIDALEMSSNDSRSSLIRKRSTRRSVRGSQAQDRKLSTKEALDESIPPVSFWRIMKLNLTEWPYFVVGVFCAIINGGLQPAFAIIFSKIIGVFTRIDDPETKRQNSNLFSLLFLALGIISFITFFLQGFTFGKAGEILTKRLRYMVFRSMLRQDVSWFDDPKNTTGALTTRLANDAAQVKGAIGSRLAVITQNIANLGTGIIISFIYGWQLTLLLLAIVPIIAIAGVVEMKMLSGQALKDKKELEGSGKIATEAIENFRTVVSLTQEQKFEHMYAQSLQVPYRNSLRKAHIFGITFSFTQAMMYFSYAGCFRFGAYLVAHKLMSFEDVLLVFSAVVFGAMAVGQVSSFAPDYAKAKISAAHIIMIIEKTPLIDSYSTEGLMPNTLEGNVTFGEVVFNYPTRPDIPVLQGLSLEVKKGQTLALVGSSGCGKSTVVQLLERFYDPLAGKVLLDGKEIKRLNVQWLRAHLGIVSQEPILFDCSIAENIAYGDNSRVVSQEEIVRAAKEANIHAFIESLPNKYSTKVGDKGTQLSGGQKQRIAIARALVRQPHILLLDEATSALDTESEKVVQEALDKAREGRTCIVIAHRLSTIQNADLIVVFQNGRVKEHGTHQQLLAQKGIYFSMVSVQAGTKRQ
Outline: (§2)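 SW620/AD300 cells (~5×10^3/well) treated with graded paclitaxel with or without modulator (2 µM, or 0.5-2 µM in dose series; 0.1% DMSO solvent control) for 72 h; MTT (5 mg/mL stock) added 4 h, absorbance 490 nm. IC50 as mean ± SD of three independent runs; reversal fold = paclitaxel IC50 without/with modulator.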

[4] = target: T1, ATP-dependent translocase ABCB1; test: Inhibition of ABCB1 in human SW620/AD300 cells assessed as intracellular accumulation of paclitaxel up to 4 uM treated at 2 hrs post paclitaxel treatment for 30 mins in paclitaxel free medium by HPLC analysis; format: cell-based; settings: 0.5 h
Outline: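 Equal numbers of SW620/AD300 cells loaded with 6 µg/mL paclitaxel 2 h, then held in paclitaxel-free medium with or without compound 30 min at 37℃; cells harvested, disrupted by ultrasound, extracted with ethyl acetate and paclitaxel quantified by HPLC.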

[5] = target: T1, ATP-dependent translocase ABCB1; test: Inhibition of ABCB1 (unknown origin) expressed in HEK293 cells assessed as potentiation of vincristine-induced cytotoxicity by measuring fold reduction in vincristine IC50 at 1 uM preincubated for 4 hrs followed by vincristine addition measured after 72 hrs by MTT assay; format: cell-based
[6] = target: T1, ATP-dependent translocase ABCB1; test: Inhibition of ABCB1 in human SW620/AD300 cells assessed as accumulation of rhodamine 123 preincubated for 4 hrs followed by rhodamine 123 addition measured after 30 mins by flow cytometry; format: cell-based; settings: 0.5 h
[7] = target: T1, ATP-dependent translocase ABCB1; test: Inhibition of ABCB1 in human SW620/AD300 cells assessed as decrease in rhodamine 123 efflux preincubated for 4 hrs followed by 30 mins incubation in Rho-123 containing medium and subsequent incubation in Rho-123 free medium up to 120 mins by flow cytometry; format: cell-based
Outline: (§3)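 Cells loaded with rhodamine 123 as in the accumulation assay (4 h compound pre-exposure, 1 µg/mL dye 30 min, 37℃), then kept in dye-free medium with or without reversal agent for 30, 60, 90 or 120 min at 37℃; intracellular fluorescence read by flow cytometry at 488/530 nm. Three independent experiments.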

[8] = target: T1, ATP-dependent translocase ABCB1; test: Inhibition of ABCB1 in human SW620/AD300 cells assessed as potentiation of paclitaxel-induced cytotoxicity after 72 hrs by MTT assay; format: cell-based; outline: as §2
[9] = Cytotoxicity against human SW620/AD300 cells assessed as survival at 2 uM after 72 hrs by MTT assay relative to control; format: cell-based; settings: read-out: Survival
[10] = target: T2, Multidrug resistance-associated protein 1 (Homo sapiens, UniProt P33527); test: Inhibition of ABCC1 (unknown origin) expressed in HEK293 cells assessed as potentiation of vincristine-induced cytotoxicity by measuring fold reduction in vincristine IC50 at 1 uM preincubated for 4 hrs followed by vincristine addition measured after 72 hrs by MTT assay; format: cell-based
T2 sequence (P33527 whole entry): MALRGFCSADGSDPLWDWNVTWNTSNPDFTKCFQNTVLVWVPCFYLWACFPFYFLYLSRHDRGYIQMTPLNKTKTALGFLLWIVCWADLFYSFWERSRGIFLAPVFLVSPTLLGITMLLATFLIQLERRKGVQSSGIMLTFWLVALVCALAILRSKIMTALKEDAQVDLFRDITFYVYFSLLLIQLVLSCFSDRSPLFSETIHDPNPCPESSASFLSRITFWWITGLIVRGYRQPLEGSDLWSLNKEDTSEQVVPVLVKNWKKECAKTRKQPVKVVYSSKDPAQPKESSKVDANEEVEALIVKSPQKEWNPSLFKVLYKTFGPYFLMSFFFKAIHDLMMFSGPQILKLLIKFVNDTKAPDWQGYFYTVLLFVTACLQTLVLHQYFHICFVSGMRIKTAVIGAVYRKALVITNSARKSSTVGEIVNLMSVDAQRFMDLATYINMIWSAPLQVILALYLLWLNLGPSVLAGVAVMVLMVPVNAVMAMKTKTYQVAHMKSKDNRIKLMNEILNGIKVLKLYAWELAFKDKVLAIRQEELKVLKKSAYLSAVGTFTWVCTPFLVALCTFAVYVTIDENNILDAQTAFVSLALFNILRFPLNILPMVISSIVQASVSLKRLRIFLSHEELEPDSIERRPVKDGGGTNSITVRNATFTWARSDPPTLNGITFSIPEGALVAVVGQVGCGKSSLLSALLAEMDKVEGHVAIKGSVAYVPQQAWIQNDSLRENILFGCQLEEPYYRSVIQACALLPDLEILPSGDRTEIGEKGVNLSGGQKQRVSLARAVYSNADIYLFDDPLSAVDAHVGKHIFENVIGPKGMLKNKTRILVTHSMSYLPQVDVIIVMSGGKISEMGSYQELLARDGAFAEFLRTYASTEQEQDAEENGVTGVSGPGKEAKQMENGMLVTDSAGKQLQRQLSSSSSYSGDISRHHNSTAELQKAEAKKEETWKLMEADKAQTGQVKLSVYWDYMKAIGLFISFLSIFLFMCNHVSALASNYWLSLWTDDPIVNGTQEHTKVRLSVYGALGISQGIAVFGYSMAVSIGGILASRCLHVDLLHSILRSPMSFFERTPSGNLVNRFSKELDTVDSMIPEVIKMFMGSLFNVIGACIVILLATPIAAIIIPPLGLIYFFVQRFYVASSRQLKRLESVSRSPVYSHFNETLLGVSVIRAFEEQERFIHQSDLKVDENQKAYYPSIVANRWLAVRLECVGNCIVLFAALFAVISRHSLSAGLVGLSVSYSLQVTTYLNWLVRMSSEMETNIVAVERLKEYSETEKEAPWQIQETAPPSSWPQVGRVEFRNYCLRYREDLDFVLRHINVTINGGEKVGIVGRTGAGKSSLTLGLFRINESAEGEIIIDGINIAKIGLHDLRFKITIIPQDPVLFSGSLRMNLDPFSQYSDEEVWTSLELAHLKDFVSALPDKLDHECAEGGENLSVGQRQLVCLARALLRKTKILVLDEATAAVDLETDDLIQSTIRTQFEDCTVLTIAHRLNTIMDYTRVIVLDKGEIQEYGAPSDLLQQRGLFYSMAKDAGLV
Outline: (§4)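 KB-CV60 and HEK293/ABCC1 cells (transfected line kept in 2 mg/mL G418) given graded vincristine with or without modulator for 72 h; MK571 25 µM reference; viability by MTT read at 490 nm. IC50 from three independent repeats, mean ± SD; reversal fold = vincristine IC50 ratio without/with modulator.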

[11] = target: T1, ATP-dependent translocase ABCB1; test: Inhibition of ABCB1 in human SW620/AD300 cells assessed as potentiation of paclitaxel-induced cytotoxicity by measuring fold reduction in paclitaxel IC50 at 1 uM after 72 hrs by MTT assay; format: cell-based; outline: as §2
SW-620 [12] = test: Inhibition of rhodamine 123 efflux in human SW620 cells up to 4 uM preincubated for 4 hrs followed by 30 mins incubation in Rho-123 containing medium and subsequent incubation in Rho-123 free medium up to 120 mins by flow cytometry; format: functional, cell-based; outline: as §3
[13] = target: T2, Multidrug resistance-associated protein 1; test: Binding affinity at ABCC1 in human SW620/AD300 cells assessed as thermal stabilization preincubated for 30 mins followed by incubation 40 to 61 degC for 3 mins by CETSA; format: cell-based; settings: 0.05 h
Outline: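 SW620/AD300 cells lysed by three liquid-nitrogen freeze-thaw cycles; ultracentrifuged supernatant split into compound-treated and solvent-control portions, incubated 30 min at 37℃, aliquoted and heated 3 min at 40, 43, 46, 49, 52, 55, 58 or 61℃; remaining ABCB1 or ABCC1 detected by western blotting.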

[14] = target: T2, Multidrug resistance-associated protein 1; test: Inhibition of ABCC1 in human KB-CV60 cells assessed as potentiation of vincristine-induced cytotoxicity by measuring fold reduction in vincristine IC50 at 1 uM preincubated for 4 hrs followed by vincristine addition measured after 72 hrs by MTT assay; format: cell-based; outline: as §4
SW620/AD300 [15] = test: Effect on subcellular localization of ABCB1 in human SW620/AD300 cells at 2 uM after 48 hrs by Hoechst 33258 staining-based immunofluorescence assay; format: functional, cell-based
Outline: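 About 1×10^4 cells on coverslips incubated with compound 48 h, fixed in 4% paraformaldehyde ≥20 min, blocked 2 h in PBS with 5% BSA, anti-ABCB1 primary overnight at 4℃, Alexa Fluor 488 anti-goat secondary 2 h, nuclei stained with Hoechst 33258 20 min; imaged by laser scanning confocal microscopy.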

[16] = target: T1, ATP-dependent translocase ABCB1; test: Inhibition of ABCB1 in human KB-C2 cells assessed as potentiation of vincristine-induced cytotoxicity by measuring fold reduction in vincristine IC50 at 1 uM preincubated for 4 hrs followed by vincristine addition measured after 72 hrs by MTT assay; format: cell-based
Mus musculus = test: Toxicity in nude BALB/c mouse xenografted with ABCB1 overexpressing human SW620/AD300 cells assessed as change in body weight at 20 mg/kg/day, po cotreated with 5 mg/kg, ip paclitaxel measured after 21 days; format: organism-based; settings: in vivo, 504 h; outline: as §1

COc1cc(-c2nc(SCC(=O)NC(=O)Nc3ccccn3)nc(Nc3cccc(Cl)c3)c2C#N)cc(OC)c1OC
Activity (SW620/AD300 [1]): inactive | inhibition (SW-620 [2]): inactive | fold change (FC) [3]: 837.2 | inhibition (INH) [4]: Active | fold change (FC) [5]: 9.75 | inhibition (INH) [6]: Dose-dependent effect | inhibition (INH) [7]: Dose-dependent effect | inhibition (INH) [8]: Dose-dependent effect | viability at 72 h, 2 µM [9]: > 90% | fold change (FC) [10]: 1.14 | fold change (FC) [11]: 135.03 | inhibition (SW-620 [12]): inactive | Activity [13]: Not Active | fold change (FC) [14]: 1.13 | Activity (SW620/AD300 [15]): inactive | fold change (FC) [16]: 3.85 | Activity (Mus musculus): Non-Toxic
